Results: ChEMBL document CHEMBL4732237, “Discovery of 4-alkoxy-2-aryl-6,7-dimethoxyquinolines as a new class of topoisomerase I inhibitors endowed with potent in vitro anticancer activity” (2021)

Columns and labels:
Format in all cases: functional
Conditions in all cases: read-out: GI
SF-268 = experiment: Growth inhibition of human SF-268 cells at 10 uM incubated for 48 hrs by sulforhodamine B assay relative to control
In short: (§1)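 NCI one-dose screen. Cells grown in RPMI 1640 with 5% FBS and 2 mM L-glutamine, plated and incubated 24 h at 37 °C, 5% CO2. DMSO-dissolved drug added, then 48 h further incubation. Adherent cells fixed with cold TCA, suspension cells fixed after settling. Stained with 0.4% SRB, absorbance read at 515 nm. Reported as percent growth relative to no-drug control and time-zero cell number.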

IGROV-1 = experiment: Growth inhibition of human IGROV-1 cells at 10 uM incubated for 48 hrs by sulforhodamine B assay relative to control
In short: (§2)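 NCI-60 single-dose screen. Cells were grown in RPMI 1640 with 5% FBS and 2 mM L-glutamine and plated 24 h before drug addition. Compound was added at one concentration in DMSO-derived medium and incubated for 48 h at 37 °C in 5% CO2. Read-out was SRB protein stain at 515 nm. Result is percent growth versus the no-drug control and the time-zero cell count; values below 0 indicate lethality.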

PC-3 = experiment: Growth inhibition of human PC-3 cells at 10 uM incubated for 48 hrs by sulforhodamine B assay relative to control; in short: as §1
SNB-19 = experiment: Growth inhibition of human SNB-19 cells at 10 uM incubated for 48 hrs by sulforhodamine B assay relative to control; in short: as §1
UO-31 = experiment: Growth inhibition of human UO-31 cells at 10 uM incubated for 48 hrs by sulforhodamine B assay relative to control
In short: (§3)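 NCI one-dose screen across a 59-line panel. Cells were grown in RPMI 1640 with 5% FBS and 2 mM L-glutamine, plated and pre-incubated 24 h, then exposed to drug for 48 h at 37 °C, 5% CO2. Adherent cells were fixed with cold TCA (10% final), stained with 0.4% SRB in 1% acetic acid and read at 515 nm. Result is percent growth relative to no-drug control and time-zero cell count.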

OVCAR-3 = experiment: Growth inhibition of human OVCAR-3 cells at 10 uM incubated for 48 hrs by sulforhodamine B assay relative to control; in short: as §1
SF-295 = experiment: Growth inhibition of human SF-295 cells at 10 uM incubated for 48 hrs by sulforhodamine B assay relative to control; in short: as §1
NCI/ADR-RES = experiment: Growth inhibition of human NCI/ADR-RES cells at 10 uM incubated for 48 hrs by sulforhodamine B assay relative to control; in short: as §1
MDA-MB-231 = experiment: Growth inhibition of human MDA-MB-231 cells at 10 uM incubated for 48 hrs by sulforhodamine B assay relative to control; in short: as §2
M14 = experiment: Growth inhibition of human M14 cells at 10 uM incubated for 48 hrs by sulforhodamine B assay relative to control; in short: as §2
SW-620 = experiment: Growth inhibition of human SW-620 cells at 10 uM incubated for 48 hrs by sulforhodamine B assay relative to control; in short: as §3
NCI-H23 = experiment: Growth inhibition of human NCI-H23 cells at 10 uM incubated for 48 hrs by sulforhodamine B assay relative to control; in short: as §1
COLO 205 = experiment: Growth inhibition of human COLO 205 cells at 10 uM incubated for 48 hrs by sulforhodamine B assay relative to control; in short: as §2
Hs-578T = experiment: Growth inhibition of human HS-578T cells at 10 uM incubated for 48 hrs by sulforhodamine B assay relative to control; in short: as §2
K562 = experiment: Growth inhibition of human K562 cells at 10 uM incubated for 48 hrs by sulforhodamine B assay relative to control; in short: as §2
OVCAR-5 = experiment: Growth inhibition of human OVCAR-5 cells at 10 uM incubated for 48 hrs by sulforhodamine B assay relative to control; in short: as §1
HOP-92 = experiment: Growth inhibition of human HOP-92 cells at 10 uM incubated for 48 hrs by sulforhodamine B assay relative to control; in short: as §2
MDA-MB-435 = experiment: Growth inhibition of human MDA-MB-435 cells at 10 uM incubated for 48 hrs by sulforhodamine B assay relative to control; in short: as §2
SNB-75 = experiment: Growth inhibition of human SNB-75 cells at 10 uM incubated for 48 hrs by sulforhodamine B assay relative to control; in short: as §1
Malme-3M = experiment: Growth inhibition of human Malme-3M cells at 10 uM incubated for 48 hrs by sulforhodamine B assay relative to control; in short: as §1
SK-MEL-2 = experiment: Growth inhibition of human SK-MEL-2 cells at 10 uM incubated for 48 hrs by sulforhodamine B assay relative to control; in short: as §1
NCI-H460 = experiment: Growth inhibition of human NCI-H460 cells at 10 uM incubated for 48 hrs by sulforhodamine B assay relative to control; in short: as §1
HL-60(TB) = experiment: Growth inhibition of human HL-60(TB) cells at 10 uM incubated for 48 hrs by sulforhodamine B assay relative to control
In short: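 NCI-60 one-dose screen: same culture, 48 h drug exposure and SRB read-out. Reported as percent growth relative to no-drug control and to time-zero cell number; 0–100 means growth inhibition, below 0 means lethality.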

BT-549 = experiment: Growth inhibition of human BT-549 cells at 10 uM incubated for 48 hrs by sulforhodamine B assay relative to control; in short: as §2
U-251 = experiment: Growth inhibition of human U-251 cells at 10 uM incubated for 48 hrs by sulforhodamine B assay relative to control; in short: as §3
OVCAR-8 = experiment: Growth inhibition of human OVCAR-8 cells at 10 uM incubated for 48 hrs by sulforhodamine B assay relative to control; in short: as §1
NCI-H322M = experiment: Growth inhibition of human NCI-H322M cells at 10 uM incubated for 48 hrs by sulforhodamine B assay relative to control; in short: as §1
SR = experiment: Growth inhibition of human SR cells at 10 uM incubated for 48 hrs by sulforhodamine B assay relative to control; in short: as §1
MOLT-4 = experiment: Growth inhibition of human MOLT-4 cells at 10 uM incubated for 48 hrs by sulforhodamine B assay relative to control; in short: as §1
UACC-62 = experiment: Growth inhibition of human UACC-62 cells at 10 uM incubated for 48 hrs by sulforhodamine B assay relative to control; in short: as §3
NCI-H226 = experiment: Growth inhibition of human NCI-H226 cells at 10 uM incubated for 48 hrs by sulforhodamine B assay relative to control; in short: as §1
LOX IMVI = experiment: Growth inhibition of human LOX IMVI cells at 10 uM incubated for 48 hrs by sulforhodamine B assay relative to control; in short: as §2
EKVX = experiment: Growth inhibition of human EKVX cells at 10 uM incubated for 48 hrs by sulforhodamine B assay relative to control; in short: as §2
MCF7 = experiment: Growth inhibition of human MCF7 cells at 10 uM incubated for 48 hrs by sulforhodamine B assay relative to control; in short: as §2
OVCAR-4 = experiment: Growth inhibition of human OVCAR-4 cells at 10 uM incubated for 48 hrs by sulforhodamine B assay relative to control; in short: as §1
MDA-MB-468 = experiment: Growth inhibition of human MDA-MB-468 cells at 10 uM incubated for 48 hrs by sulforhodamine B assay relative to control; in short: as §2

Row | Compound | inhibition of growth at 10 µM (SF-268) [%] | inhibition of growth at 10 µM (IGROV-1) [%] | inhibition of growth at 10 µM (PC-3) [%] | inhibition of growth at 10 µM (SNB-19) [%] | inhibition of growth at 10 µM (UO-31) [%] | inhibition of growth at 10 µM (OVCAR-3) [%] | inhibition of growth at 10 µM (SF-295) [%] | inhibition of growth at 10 µM (NCI/ADR-RES) [%] | inhibition of growth at 10 µM (MDA-MB-231) [%] | inhibition of growth at 10 µM (M14) [%] | inhibition of growth at 10 µM (SW-620) [%] | inhibition of growth at 10 µM (NCI-H23) [%] | inhibition of growth at 10 µM (COLO 205) [%] | inhibition of growth at 10 µM (Hs-578T) [%] | inhibition of growth at 10 µM (K562) [%] | inhibition of growth at 10 µM (OVCAR-5) [%] | inhibition of growth at 10 µM (HOP-92) [%] | inhibition of growth at 10 µM (MDA-MB-435) [%] | inhibition of growth at 10 µM (SNB-75) [%] | inhibition of growth at 10 µM (Malme-3M) [%] | other results
1 | COc1cc2nc(-c3ccc(C(F)(F)F)cc3)cc(OCCN3CCCC3)c2cc1OC | 13 | 13 | 13 | 13 | 13 | 13 | 13 | 13 | 13 | 13 | 13 | 13 | 13 | 13 | 13 | 13 | 13 | 13 | 13 | 13 | inhibition of growth at 10 µM (SK-MEL-2): 13%; inhibition of growth at 10 µM (NCI-H460): 13%; inhibition of growth at 10 µM (HL-60(TB)): 13%; inhibition of growth at 10 µM (BT-549): 13%; inhibition of growth at 10 µM (U-251): 13%; inhibition of growth at 10 µM (OVCAR-8): 13%; inhibition of growth at 10 µM (NCI-H322M): 13%; inhibition of growth at 10 µM (SR): 13%; inhibition of growth at 10 µM (MOLT-4): 13%; inhibition of growth at 10 µM (UACC-62): 13%; inhibition of growth at 10 µM (NCI-H226): 13%; inhibition of growth at 10 µM (LOX IMVI): 13%; inhibition of growth at 10 µM (EKVX): 13%; inhibition of growth at 10 µM (MCF7): 13%; inhibition of growth at 10 µM (OVCAR-4): 13%; inhibition of growth at 10 µM (MDA-MB-468): 13%
2 | COc1cc2nc(-c3ccc(C(F)(F)F)cc3)cc(OCCN3CCOCC3)c2cc1OC | 13 | 13 | 13 | 13 | 13 | 13 | 13 | 13 | 13 | 13 | 13 | 13 | 13 | 13 | 13 | 13 | 13 | 13 | 13 | 13 | inhibition of growth at 10 µM (SK-MEL-2): 13%; inhibition of growth at 10 µM (NCI-H460): 13%; inhibition of growth at 10 µM (HL-60(TB)): 13%; inhibition of growth at 10 µM (BT-549): 13%; inhibition of growth at 10 µM (U-251): 13%; inhibition of growth at 10 µM (OVCAR-8): 13%; inhibition of growth at 10 µM (NCI-H322M): 13%; inhibition of growth at 10 µM (SR): 13%; inhibition of growth at 10 µM (MOLT-4): 13%; inhibition of growth at 10 µM (UACC-62): 13%; inhibition of growth at 10 µM (NCI-H226): 13%; inhibition of growth at 10 µM (LOX IMVI): 13%; inhibition of growth at 10 µM (EKVX): 13%; inhibition of growth at 10 µM (MCF7): 13%; inhibition of growth at 10 µM (OVCAR-4): 13%; inhibition of growth at 10 µM (MDA-MB-468): 13%
3 | COc1cc2nc(-c3ccc(Cl)cc3)cc(OCCCN3CCC(O)CC3)c2cc1OC | 62 | 62 | 62 | 62 | 62 | 62 | 62 | 62 | 62 | 62 | 62 | 62 | 62 | 62 | 62 | 62 | 62 | 62 | 62 | 62 | inhibition of growth at 10 µM (SK-MEL-2): 62%; inhibition of growth at 10 µM (NCI-H460): 62%; inhibition of growth at 10 µM (HL-60(TB)): 62%; inhibition of growth at 10 µM (BT-549): 62%; inhibition of growth at 10 µM (U-251): 62%; inhibition of growth at 10 µM (OVCAR-8): 62%; inhibition of growth at 10 µM (NCI-H322M): 62%; inhibition of growth at 10 µM (SR): 62%; inhibition of growth at 10 µM (MOLT-4): 62%; inhibition of growth at 10 µM (UACC-62): 62%; inhibition of growth at 10 µM (NCI-H226): 62%; inhibition of growth at 10 µM (LOX IMVI): 62%; inhibition of growth at 10 µM (EKVX): 62%; inhibition of growth at 10 µM (MCF7): 62%; inhibition of growth at 10 µM (OVCAR-4): 62%; inhibition of growth at 10 µM (MDA-MB-468): 62%
